Experimental data published in ChEMBL document CHEMBL1152649, “Synthesis, cytotoxicity and human telomerase inhibition activities of a series of 1,2-heteroannelated anthraquinones and anthra[1,2-d]imidazole-6,11-dione homologues” (2009).

Legend:
LOX IMVI = assay: Antiproliferative activity against human LOXIMVI cells assessed as cell growth at 10 uM; assay type: functional; details: read-out: Activity
Method in brief: (§1)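 NCI 60 cell line panel, single-dose screen (10^-5 M) run by the developmental therapeutics program protocol. Results are given as growth percent of treated cells relative to untreated control cells for each line.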

A498 = assay: Antiproliferative activity against human A498 cells assessed as cell growth at 10 uM; assay type: functional; details: read-out: Activity; method in brief: as §1
HOP-62 = assay: Antiproliferative activity against human HOP62 cells assessed as cell growth at 10 uM; assay type: functional; details: read-out: Activity; method in brief: as §1
SF-539 = assay: Antiproliferative activity against human SF539 cells assessed as cell growth at 10 uM; assay type: functional; details: read-out: Activity; method in brief: as §1
SW-620 = assay: Antiproliferative activity against human SW620 cells assessed as cell growth at 10 uM; assay type: functional; details: read-out: Activity
Method in brief: (§2)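 NCI 60 cell line panel, single dose (10^-5 M), run per the Developmental Therapeutics Program protocol (one dose mean graph). Each result is the growth percentage of treated cells relative to untreated control cells.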

[1] = biological target: Telomerase reverse transcriptase (Homo sapiens) (UniProt O14746); assay: Inhibition of TERT in human H1299 cells assessed as residual transcriptional activity at 100 uM after 24 hrs by SEAP reporter gene assay; values are per cent of control
SN12C = assay: Antiproliferative activity against human SN12C cells assessed as cell growth at 10 uM; assay type: functional; details: read-out: Activity; method in brief: as §1
NCI-H226 = assay: Antiproliferative activity against human NCI-H226 cells assessed as cell growth at 10 uM; assay type: functional; details: read-out: Activity; method in brief: as §1
[2] = Cytotoxicity against human H1299 cells at 1 uM after 48 hrs by MTT assay; assay type: functional; details: NCI-H1299, 48 h
Method in brief: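 H1299 non-small cell lung cancer cells were grown in RPMI 1640 with 10% FBS, penicillin and streptomycin at 37 °C under 5% CO2. About 2 × 10³ cells per well were seeded and left 24 h. Compounds were dissolved fresh in DMSO, diluted into complete medium and applied for 48 h. MTT was then added for 4 h at 37 °C, followed by lysis buffer (20% SDS, 50% DMF) for 16 h, and absorbance was read at 550 nm.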

MDA-MB-435 = assay: Antiproliferative activity against human MDA-MB-435 cells assessed as cell growth at 10 uM; assay type: functional; details: read-out: Activity; method in brief: as §1
HOP-92 = assay: Antiproliferative activity against human HOP92 cells assessed as cell growth at 10 uM; assay type: functional; details: read-out: Activity; method in brief: as §1
SNB-19 = assay: Antiproliferative activity against human SNB19 cells assessed as cell growth at 10 uM; assay type: functional; details: read-out: Activity; method in brief: as §1
Malme-3M = assay: Antiproliferative activity against human MALME-3M cells assessed as cell growth at 10 uM; assay type: functional; details: read-out: Activity; method in brief: as §1
SR = assay: Antiproliferative activity against human SR cells assessed as cell growth at 10 uM; assay type: functional; details: read-out: Activity; method in brief: as §2
HCT-15 = assay: Antiproliferative activity against human HCT15 cells assessed as cell growth at 10 uM; assay type: functional; details: read-out: Activity; method in brief: as §1
HL-60(TB) = assay: Antiproliferative activity against human HL-60(TB) cells assessed as cell growth at 10 uM; assay type: functional; details: read-out: Activity
Method in brief: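 NCI Developmental Therapeutics Program 60-cell-line one-dose screen at 10^-5 M. Readout is growth percentage of treated cells relative to untreated control cells.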

K562 = assay: Antiproliferative activity against human K562 cells assessed as cell growth at 10 uM; assay type: functional; details: read-out: Activity; method in brief: as §1

Telomerase reverse transcriptase (Homo sapiens), sequence (O14746 whole entry): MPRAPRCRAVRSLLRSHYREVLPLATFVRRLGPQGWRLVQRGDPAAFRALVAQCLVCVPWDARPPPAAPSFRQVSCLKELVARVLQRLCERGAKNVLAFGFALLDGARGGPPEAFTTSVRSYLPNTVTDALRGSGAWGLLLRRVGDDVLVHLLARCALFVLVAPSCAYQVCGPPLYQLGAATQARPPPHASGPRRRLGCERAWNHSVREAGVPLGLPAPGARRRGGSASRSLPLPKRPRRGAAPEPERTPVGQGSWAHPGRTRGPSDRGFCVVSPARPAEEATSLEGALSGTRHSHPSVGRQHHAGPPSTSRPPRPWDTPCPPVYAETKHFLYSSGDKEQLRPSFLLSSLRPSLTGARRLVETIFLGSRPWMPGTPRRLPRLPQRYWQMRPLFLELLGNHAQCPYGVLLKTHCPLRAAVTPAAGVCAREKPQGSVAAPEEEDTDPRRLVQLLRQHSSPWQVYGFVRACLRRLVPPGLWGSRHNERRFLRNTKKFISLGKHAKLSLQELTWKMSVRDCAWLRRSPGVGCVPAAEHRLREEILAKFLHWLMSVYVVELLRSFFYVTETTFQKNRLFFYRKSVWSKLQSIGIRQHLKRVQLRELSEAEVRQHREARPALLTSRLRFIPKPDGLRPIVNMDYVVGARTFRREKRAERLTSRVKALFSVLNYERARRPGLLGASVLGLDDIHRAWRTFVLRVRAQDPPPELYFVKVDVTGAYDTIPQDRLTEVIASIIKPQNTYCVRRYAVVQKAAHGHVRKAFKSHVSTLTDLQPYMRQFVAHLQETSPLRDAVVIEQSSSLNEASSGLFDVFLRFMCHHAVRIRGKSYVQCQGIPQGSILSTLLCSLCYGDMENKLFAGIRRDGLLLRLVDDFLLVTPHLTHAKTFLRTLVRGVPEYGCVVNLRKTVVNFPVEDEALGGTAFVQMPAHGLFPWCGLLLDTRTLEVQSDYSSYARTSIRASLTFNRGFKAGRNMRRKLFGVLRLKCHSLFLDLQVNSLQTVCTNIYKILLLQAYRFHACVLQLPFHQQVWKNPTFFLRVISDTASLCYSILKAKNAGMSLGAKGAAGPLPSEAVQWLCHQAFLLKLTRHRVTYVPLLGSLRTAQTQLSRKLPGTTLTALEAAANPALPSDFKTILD

Row | SMILES | growth at 10 µM (LOX IMVI) | growth at 10 µM (A498) | growth at 10 µM (HOP-62) | growth at 10 µM (SF-539) | growth at 10 µM (SW-620) | residual activity [1] | growth at 10 µM (SN12C) | growth at 10 µM (NCI-H226) | viability at 1 µM [2] | growth at 10 µM (MDA-MB-435) | growth at 10 µM (HOP-92) | growth at 10 µM (SNB-19) | growth at 10 µM (Malme-3M) | growth at 10 µM (SR) | growth at 10 µM (HCT-15) | growth at 10 µM (HL-60(TB)) | growth at 10 µM (K562)
1 | O=C1c2ccccc2C(=O)c2c1ccc1nc(-c3ccc(Br)cc3)[nH]c21 | 102% | 117% | 104% | 103% | 95% | 36% | 112% | 103% | 96% | 110% | 83.5% | 101% | 224% | 92.4% | 96.6% | 100% | 109%
2 | COc1cc(-c2nc3ccc4c(c3[nH]2)C(=O)c2ccccc2C4=O)ccc1O | 109% | 122% | 116% | 102% | 102% | 8% | 102% | 100% | 71% | 103% | 120% | 97.4% | 107% | 73.9% | 103% | 123% | 95.5%
3 | Cc1ccc(-c2nc3ccc4c(c3[nH]2)C(=O)c2ccccc2C4=O)cc1 | 104% | 176% | 110% | 91.7% | 113% | 29% | 103% | 101% | 75% | 105% | 77.3% | 97.8% | 97.6% | 114% | 100% | 125% | 102%
4 | O=C1c2ccccc2C(=O)c2c1ccc1nc(-c3ccccc3)[nH]c21 | 79.7% | 77% | 109% | 96.2% | 82.8% | 10% | 87.5% | 80.5% | 79% | 101% | 50.7% | 102% | 74.5% | 95.5% | 86.3% | 99% | 76%
5 | CN(C)c1ccc(-c2nc3ccc4c(c3[nH]2)C(=O)c2ccccc2C4=O)cc1 | 90.5% | 86.1% | 102% | 111% | 103% | 21% | 94.5% | 89.3% | 88% | 106% | 89.9% | 127% | 110% | 118% | 107% | 89.7% | 96.1%
